How the values were obtained:
[1] = test system: Pseudomonas aeruginosa 27853; test: Antimicrobial broth dilution assay, P. aeruginosa; format: cell-based
Summary of the method: (§1)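 Broth microdilution in microtiter format at 37 °C against the ATCC strains, with MIC as the read-out. C. albicans was grown in Sabouraud dextrose broth; MRSA and P. aeruginosa were grown in cation-supplemented Mueller-Hinton broth.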

Solubility = format: physicochemical; conditions: three physiologically relevant pH levels
Plasma stability, mouse = format: in vitro ADME; conditions: 3 h, both test concentrations
Plasma protein binding = format: in vitro ADME; conditions: both test concentrations
[2] = test system: methicillin-resistant Staphylococcus aureus 700787; test: Antimicrobial broth dilution assay, MRSA; format: cell-based; conditions: methicillin-resistant Staphylococcous aureus
Summary of the method: as §1

Candida albicans 44506 = test: Antimicrobial broth dilution assay, C. albicans; format: cell-based
Summary of the method: as §1

DNA = test: Ethidium bromide displacement; format: binding
Plasma stability, human = format: in vitro ADME; conditions: 3 h, both test concentrations
[3] = test system: PANC-1 human pancreatic carcinoma cells; test: Cell cycle analysis by flow cytometry; format: cell-based; conditions: PANC-1, 24 h, doses ≤ 46.5 μM

With `CC(=O)N(C)CCc1cc(Br)c(OCCCNc2ncn(C)c3ncnc2-3)c(Br)c1` [Aphrocallistin, aphrocallistin] the antimicrobial activity [1] was “did not show significant inhibition”, the solubility (Solubility) was “high” and the plasma stability (Plasma stability, mouse) was “excellent stability”. The protein binding (Plasma protein binding) was “moderate protein binding”, the antimicrobial activity [2] was “did not show significant inhibition” and the antimicrobial activity (Candida albicans 44506) was “did not show significant inhibition”. The “displacement of ethidium bromide (direct DNA binding)” value (DNA) was “no displacement of ethidium bromide was observed”, the plasma stability (Plasma stability, human) was “excellent stability” and the cell cycle arrest [3] was “induce G1 cell cycle arrest”. The cell cycle arrest ([3]; listed as aphrocallistin) was “significant cell cycle arrest at G1”.
